Assay outcomes: PubChem BioAssay, several laboratories
Shown are actives, neighbours in structure and some others; about 2.9% of the full set was active somewhere.
Runt-CBFb FRET: inhibitors of RUNX1 Runt–CBFb binding, primary screen, biochemical, FRET, Cerulean-Runt, Venus-CBFb, uHTS. Runt-related transcription factor 1 (Homo sapiens) + Core-binding factor subunit beta …. Cerulean-Runt/Venus-CBFb FRET ratio 530/480, 1 h. inhibition, % at 20 µM. 220,000 compounds, 0.46% hits. AID 1496, 2009;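 active means inhibition over about 50% at 20 µM in the single-dose screen, limit read from the data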;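 further: 0% = DMSO wells and 100% = excess unlabeled CBFb competitor control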
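Assay system: Cerulean-tagged RUNX1 Runt domain (FRET donor) fusion protein / Amount: 100 nM each of Venus-CBFb and Cerulean-Runt domain / Medium: Tris buffer pH 7.5 with salts and BSA / Also added: Venus-CBFb 100 nM / Schedule: 1 h complex formation plus 1 h compound treatment, room temperature / Signal: FRET fluorescence / Read-out: loss of energy transfer signal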
Wee1 stabilizer: Wee1 degradation inhibitors, primary screen, cell-based, HeLa, Wee1K328M-luciferase, luminescence; Wee1-like protein kinase (Homo sapiens), P30291; HeLa Luc-Wee1K328M stability; 100% = proteasome inhibitor MG132 effect; reporter increase, % at 5 µM; 220,000 compounds, 1.2% hits; AID 1321, 2008;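 active means activation above the mean of all tested compounds plus 3 SD, set per screening run, cut at about 8.8% in these data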;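 further: cells exposed to compound for 20 h before luminescence read; 0% = DMSO alone and 100% = MG132 at 30 µM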
Runt-SMMHC FRET: inhibitors of RUNX1 Runt–CBFb-SMMHC binding, primary screen, biochemical, FRET, Cerulean-Runt, Venus-CBFb-SMMHC, uHTS; Cerulean-Runt/Venus-CBFb-SMMHC FRET ratio 530/480, 1 h; inhibition, % at 20 µM; 220,000 compounds, 0.74% hits; AID 1434, 2008;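 active means mean inhibition across duplicate retests at 20 µM reaching about 50%, limit read from the data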;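 further: 0% = DMSO wells and 100% = wells with excess untagged CBFb-SMMHC; inhibitors lower the FRET ratio by blocking Runt binding to CBFb-SMMHC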
KLK7 zymogen act: proKLK7 zymogen activators, primary screen, biochemical, fluorescence intensity; Kallikrein-7 (Homo sapiens), P49862; purified proKLK7, EDANS-DABCYL substrate fluorescence; 100% is mature enzyme control, 0% vehicle; activation, % at 7 µM; 370,000 compounds, 0.9% hits; AID 652039, 2013;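 active means activation above the mean of all tested compounds plus 3 SD, computed per campaign excluding outliers beyond control limits, cut at about 13% in these data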
Target sequence (P49862 whole entry, looked up): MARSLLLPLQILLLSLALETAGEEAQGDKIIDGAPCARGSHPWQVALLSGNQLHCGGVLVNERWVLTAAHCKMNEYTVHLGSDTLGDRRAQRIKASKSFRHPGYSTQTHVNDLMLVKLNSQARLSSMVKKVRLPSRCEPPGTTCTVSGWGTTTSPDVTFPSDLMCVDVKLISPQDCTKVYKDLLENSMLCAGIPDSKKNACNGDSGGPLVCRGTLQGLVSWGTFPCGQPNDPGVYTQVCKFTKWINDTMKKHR
AI-2 QS modul: Vibrio harveyi AI-2 quorum sensing modulators, primary screen, JMH597 strain, luminescence/OD600 ratio; AID 2094, 2009; activity change, % at 7.5 µM; Vibrio harveyi JMH597 AI-2 luminescence/OD600 ratio, 9 h; hits give low values; strain lacks LuxN and CqsS sensors; 0 = neutral-control median; 300,000 compounds, 0.4% hits; in the data active means activity change below about -75%, passing the limit was not always enough; inconclusive means no clear call, values can overlap the other calls;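 further: luminescence divided by OD600 gain over 9 h not by final OD600 alone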
RanGTP-Impb inh: inhibitors of RanGTP-importin-beta interaction, primary screen, biochemical, FRET, CFP-Ran, YFP-importin-beta, homogeneous. 300,000 compounds, 1.1% hits. inhibition, % (no concentration beside the values). cell-free CFP-Ran/YFP-importin-beta FRET ratio;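 active means more than half of the replicate wells show a fall in the fluorescence ratio signal beyond about 16%, limit read from the data, passing the limit was not always enough; inconclusive means exactly half of the replicate wells pass the set limit; inactive means fewer than half of replicates pass the limit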;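 further: 0% = DMSO wells and 100% = Ran loaded with GDP instead of GTP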
Numbers without * were called inactive; ? = inconclusive; nt = not tested or not shown.

SMILES | Runt-CBFb FRET | Wee1 stabilizer | Runt-SMMHC FRET | KLK7 zymogen act | AI-2 QS modul | RanGTP-Impb inh
COc1ccc(NC(=O)NNc2cc(N3CCOCC3)nc(N3CCOCC3)n2)cc1 | 2 | 3 | 4 | 0 | -17 | 66*
CC(C)N1CCC(N2CCN(CC#Cc3ccccc3)CC2CCO)CC1 (configuration not stated) | 0 | 16* | -1 | -1 | 15 | -2
CCN(CC)S(=O)(=O)c1cccc(NC(=O)COc2ncnc3sccc23)c1 | 0 | -2 | -1 | 0 | -17 | 3
O=C(O)CCN1C(=O)C2C3CC(C2C1=O)C1C(c2ccccc2)c2sc(=O)n(-c4ccccc4)c2SC31 (configuration not stated) | 4 | -4 | 0 | 0 | 5 | 9
COc1cccc(CN2CCN(C(=O)CCc3nnc(C4CCCCC4)o3)CC2=O)c1 | 2 | 0 | -3 | 0 | 10 | 0
CCCOCC(O)CCc1n[nH]c(=S)n1-c1ccccc1 (configuration not stated) | 5 | 3 | 6 | 0 | 1 | -1
COc1cc(/C=N/NC(=O)c2nnn(-c3nonc3N)c2-c2cccs2)ccc1O | nt | nt | nt | 0 | 5 | 4
COc1cc(C(=O)Nc2cc3c(cc2N2CCCCC2)n(C)c(=O)n3C)cc(OC)c1OC | nt | nt | nt | 0 | 6 | -2
CN(C)c1ccc(P(=O)(OC2CCCCC2)C(O)c2ccccn2)cc1 (configuration not stated) | 1 | -4 | -2 | 0 | 14 | 1
Cc1oc(C(C)(C)C)c(CN2CCOCC2)c1C(=O)O | 0 | -4 | 2 | -1 | 10 | -4
CC(C)(C)c1cc(/C=N/NC(=O)Cc2nc3ccccc3[nH]2)cc(C(C)(C)C)c1O | 13 | -2 | 30 | -7 | 13 | 39*
CN(C)c1ccc(/C=c2/sc3n(c2=O)NC2(c4ccccc4)N(C)C(=O)N(C)C2(c2ccccc2)N=3)cc1 (configuration not stated) | -12 | 0 | -43 | nt | 32 | 20*
Brc1ccc(-c2cn3nc4c(nc3n2)CCCC4)cc1 | 4 | 5 | -6 | -2 | 14 | 61*
CN(C)c1ncc(S(=O)(=O)c2ccccc2)c(N)n1 | 1 | -1 | -10 | 0 | 20 | 0
Cc1ccc(/C=N/NC(=O)c2nnn(-c3nonc3N)c2-c2cccs2)cc1 | nt | nt | nt | 1 | 22 | 189*
Cc1oc2c(CN3CCCC3)c(O)ccc2c(=O)c1-c1ccccc1 | 1 | -1 | 5 | nt | 21 | nt
O=C(NCc1ccccc1)c1ccc2nc(-c3ccco3)c(-c3ccco3)nc2c1 | -1 | -2 | -46 | -2 | 39 | 25*
Cc1c(C#N)c(=O)oc2ccc3ccccc3c12 | 71* | -2 | 97* | -184 | 14 | 1
O=C(Oc1c(Cl)cc(Cl)c2cccnc12)c1ccco1 | 2 | 1 | -1 | 0 | -88* | 2
O=[N+]([O-])c1ccc(O)c(N=Cc2sc3ccccc3c2O)c1 | 16 | -4 | 48 | 0 | 21 | 38*
COc1ccc(Cn2c(N)c(C#N)c3nc4ccccc4nc32)cc1 | 80* | -1 | 94* | 7 | 10 | 33*
CCCS(=O)(=O)NC(=O)C1(C)CCN(C(=O)COc2ccccc2)C1 (configuration not stated) | nt | nt | nt | 0 | nt | nt
Cc1ccc2nc3c(cc2c1)c(NC(=O)c1cccnc1)nn3C | 15 | -1 | 25 | 1 | 29 | 29*
Cc1cccc(/N=C/c2sc3ccccc3c2O)n1 | -1 | 2 | -1 | 0 | 22 | 33*
COc1ccc(C2C3=C(CC(C)(C)CC3=O)Nc3c2c(=O)[nH]c2nc(C)nn32)cc1 (configuration not stated) | 87* | -1 | 135* | -2 | 12 | 46*
